Columns and labels:
[1] = MTT cell viability, RAW 264.7 macrophages; format: cell-based, murine; conditions: mouse
Summary of the method: (§1)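 Cells are seeded at 1x10^5 cells/well, cultured for 24 h, then exposed to test compound at various concentrations for a further 24 h. MTT is added, formazan is dissolved in DMSO and absorbance is read at 570 nm. The tabulated viability is at 200 µM. Done at least in triplicate.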

[2] = MTT cell viability, DH82 macrophages; format: cell-based, canine; conditions: dog
Summary of the method: as §1

[3] = system: NO production in LPS-stimulated RAW 264.7 cells; test: LPS-stimulated NO production; format: cell-based, murine; conditions: Mus musculus, RAW264.7, 24 h, read-out: IC50 of NO, LPS (0.1 µg/ml)-stimulated RAW 264.7 cells, 24 h
Summary of the method: (§2)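 Macrophages are grown in DMEM with 10% FBS at 37 °C and 5% CO2, seeded at 1x10^5 cells/well and cultured for 24 h. They are pretreated with test compound for 1 h, then given LPS for 24 h (RAW 264.7: 0.1 µg/ml; DH82: 2 µg/ml). Medium NO is measured by Griess reagent against a standard curve; supernatant PGE2 is measured by ELISA. Done at least in triplicate.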

[4] = system: PGE2 production in LPS-stimulated RAW 264.7 cells; test: LPS-stimulated PGE2 production; format: cell-based, murine; conditions: Mus musculus, RAW264.7, 24 h, read-out: IC50 of PGE2, LPS (0.1 µg/ml)-stimulated RAW 264.7 cells, 24 h
Summary of the method: as §2

[5] = system: Mycobacterium tuberculosis; conditions: at low concentrations; cited from earlier work
iNOS [6] = test: Western blot iNOS protein expression, RAW 264.7; format: cell-based, murine; conditions: LPS-stimulated RAW 264.7; compared with nialamide
Summary of the method: (§3)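 Cells (2x10^5/well) are cultured for 24 h and pretreated with test compound for 1 h. LPS follows for 24 h (RAW 264.7: 0.1 µg/ml; DH82: 2 µg/ml). RIPA lysates (40 µg protein, BCA-quantified) are run on 10% SDS-PAGE and transferred to PVDF. Membranes are blocked in 5% milk, probed overnight at 4 °C with anti-iNOS and anti-COX-2 (1:1,000; canine-specific antibodies for DH82), then HRP secondary (1:3,000) for 2 h. Detection is ECL; densitometry uses GAPDH as the internal control; n=3.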

COX-2 [7] = test: Western blot COX-2 protein expression, RAW 264.7; format: cell-based, murine; conditions: LPS-stimulated RAW 264.7; compared with nialamide
Summary of the method: as §3

iNOS [8] = test: Western blot iNOS protein expression, DH82; format: cell-based, canine; conditions: LPS-stimulated DH82; compared with nialamide
Summary of the method: as §3

COX-2 [9] = test: Western blot COX-2 protein expression, DH82; format: cell-based, canine; conditions: LPS-stimulated DH82; compared with nialamide
Summary of the method: as §3

TNF-α = test: LPS-stimulated TNF-α production; format: cell-based, murine; conditions: LPS-stimulated RAW 264.7; compared with nialamide
Summary of the method: (§4)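 Seeding is 1x10^5 cells/well in DMEM with 10% FBS, followed by 24 h culture. Cells receive test compound for 1 h before LPS stimulation for 24 h (RAW 264.7: 0.1 µg/ml LPS; DH82: 2 µg/ml LPS). TNF-α, IL-6 and IL-10 in the culture medium are quantified by ELISA kits; n=3.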

IL-6 = test: LPS-stimulated IL-6 production; format: cell-based, murine; conditions: LPS-stimulated RAW 264.7; compared with nialamide
Summary of the method: as §4

IL-10 = test: LPS-stimulated IL-10 production; format: cell-based, murine; conditions: LPS-stimulated RAW 264.7; compared with nialamide
Summary of the method: as §4

[10] = system: ROS production in LPS-activated RAW 264.7 macrophages; test: Intracellular ROS; format: cell-based, murine; conditions: LPS 0.1 µg/ml, 50 to 200 µM, DCFH-DA
NF-κB = test: Western blot NF-κB phosphorylation, RAW 264.7; format: cell-based, murine; conditions: RAW 264.7 cells
Summary of the method: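 RAW 264.7 cells (2x10^5/well) are pretreated with test compound for 1 h, then stimulated with 0.1 µg/ml LPS for 24 h. RIPA lysates (40 µg) are separated on 10% SDS-PAGE and blotted to PVDF. Blots are probed overnight at 4 °C with anti-p-p65, p65, p-IκB and IκB (1:1,000), followed by HRP secondary and ECL detection. GAPDH is the loading control; three independent experiments.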

DPPH radical scavenging = conditions: compared with parent nialamide; 50 to 200 µM
Summary of the method: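 DPPH (200 µM in EtOH) is mixed 1:2 by volume with test compound solutions (50 to 200 µM in 70% EtOH). The mixture is incubated at 30 °C in the dark for 15 min, and the drop in absorbance at 517 nm is read. Scavenging % = [1-(A2/A1)]x100, where A1 is the blank without sample. (+)-Catechin is the positive control; n=3.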

ABTS+ radical scavenging = conditions: compared with parent nialamide
Summary of the method: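 ABTS radical cation formed by mixing 7 mM ABTS in ethanol with 2.4 mM potassium persulfate and holding it in the dark at 25 °C for 24 h. The solution is added to test compound at several concentrations, mixed for 30 sec, then incubated for 30 min at 25 °C. Scavenging % = [1-(A2/A1)]x100, where A1 is the blank without sample. (+)-Catechin is the positive control; n=3.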

Structure (SMILES)	viability at 24 h, 200 µM [1] [%]	viability at 24 h, 200 µM [2] [%]	IC50 [3] [µM]	IC50 [4] [µM]	inhibition of Mycobacterium tuberculosis [5]	iNOS protein expression (iNOS [6])	COX-2 protein expression (COX-2 [7])	iNOS protein expression (iNOS [8])	COX-2 protein expression (COX-2 [9])	TNF-α production (TNF-α)	IL-6 production (IL-6)	IL-10 production (IL-10)	ROS production [10]	LPS-stimulated phosphorylation of NF-κB (NF-κB)	DPPH radical scavenging activity (DPPH radical scavenging)	ABTS+ scavenging activity (ABTS+ radical scavenging)
O=C(CCNNC(=O)c1ccncc1)NCc1ccccc1 [Compound 1, nialamide, reference compound]	102 ± 2.3	99.9 ± 1.2	> 200	> 200	effectively inhibits	–	–	–	–	–	–	–	–	–	–	–
NCCC(=O)NCc1ccccc1 [Compound 3, 3-amino-N-benzylpropanamide]	102 ± 2	99.7 ± 1.2	170 ± 1.9	155 ± 1.9	–	–	–	–	–	–	–	–	–	–	–	–
COCCC(=O)NCc1ccccc1 [Compound 4, 3-methoxy-N-benzylpropanamide]	102 ± 2.2	97.6 ± 1.1	178 ± 2	161 ± 2	–	–	–	–	–	–	–	–	–	–	–	–
O=C(CCO)NCc1ccccc1 [Compound 5, 3-hydroxy-N-benzylpropanamide]	99.9 ± 2.2	97.2 ± 1	63.5 ± 0.8	55.4 ± 0.7	–	significant dose-dependent suppression	significant dose-dependent suppression	significant dose-dependent suppression	significant dose-dependent suppression	potent dose-dependent suppression	potent dose-dependent suppression	potent dose-dependent suppression	effectively suppress ROS production in a dose-dependent manner	dose-dependent inhibition	enhancement	enhancement
NC(=O)c1ccncc1 [Compound 7, isonicotinamide]	101 ± 1.9	98.4 ± 1.2	> 200	> 200	–	–	–	–	–	–	–	–	–	–	–	–

— publication PMC10966424 (Experimental and Therapeutic Medicine, 2024)
